Mot1-301 SUMO = yeast Mot1-301 growth rescue at high temperature, primary screen, SUMOylation pathway inhibitor project, S. cerevisiae, ATP luminescence, 38.5C. S. cerevisiae Mot1-301 growth rescue; percent above DMSO median, 100 means doubled. growth rescue, % at 18.8 µM. 320,000 tested, 1% active. AID 2716, 2010;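 active = every valid replicate shows activation above 250% relative to neutral control wells; inactive = the rest, any valid replicate at or below 250%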
UCH37 inh = inhibitors of human UCH37 deubiquitinase, primary screen, biochemical, Ub-AMC cleavage, fluorescence | Ubiquitin carboxyl-terminal hydrolase isozyme L5 (Homo sapiens), Q9Y5K5 | purified proteasome/UCH37 | inhibition, % (no concentration beside the values) | 330,000 tested, 0.33% active | AID 588478, 2011;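 active = mean inhibition over replicate wells above about 20%, limit read from the data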
Target sequence (Q9Y5K5 whole entry, looked up): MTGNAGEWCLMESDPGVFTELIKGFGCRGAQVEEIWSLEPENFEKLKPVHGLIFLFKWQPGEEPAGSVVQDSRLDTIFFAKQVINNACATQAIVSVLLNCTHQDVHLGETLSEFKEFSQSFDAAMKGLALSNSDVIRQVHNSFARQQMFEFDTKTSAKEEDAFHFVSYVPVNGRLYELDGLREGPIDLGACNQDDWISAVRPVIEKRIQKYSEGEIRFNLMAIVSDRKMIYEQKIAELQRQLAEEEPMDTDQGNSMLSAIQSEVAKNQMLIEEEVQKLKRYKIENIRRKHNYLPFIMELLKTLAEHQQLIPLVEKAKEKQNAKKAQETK
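Material: human UCH37 enzyme supplied as purified proteasome complex. Measure: % inhibition of Ub-AMC cleavage fluorescence. Medium: pH 7.4 Tris-HCl (50 mM) with ovalbumin, ATP-MgCl2, DTT. Times: 30 min preincubation with enzyme, 25 min cleavage at room temperature. Detection: AMC fluorescence intensity at 355/460 nm.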
RTF Ca sens inh = cardiac RTF calcium sensitivity inhibitors, primary screen, biochemical, IANBD-TnC fluorescence, EC70 calcium | Troponin I, cardiac muscle (Homo sapiens) + Troponin T, cardiac muscle (Homo sapiens) + … | IANBD-labeled cardiac RTF, Ca2+ fluorescence | inhibition, % at 7.15 µM | 340,000 tested, 0.12% active | AID 493244, 2011;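 active = inhibition above the mean inhibition of all tested compounds plus 3 SD, cut at about 17% in these data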;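 note: assay run at fixed EC70 calcium of 1.6 mM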
cardiac RTF act = cardiac RTF calcium sensitivity activators, primary screen, biochemical, IANBD-TnC fluorescence, EC20 calcium. Troponin I, cardiac muscle (Homo sapiens) + Troponin T, cardiac muscle (Homo sapiens) + …. IANBD-labeled TnC RTF fluorescence at EC20 calcium; 0% EC20 calcium, 100% full calcium. activation, % at 7.2 µM. 340,000 tested, 0.24% active. AID 493008, 2010;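 active = activation above the mean over all tested compounds plus 3 SD, cut at about 30% in these data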;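 note: rise in fluorescence read as greater calcium sensitivity of cardiac thin filaments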
ARNT TACC3 PPI = disruptors of ARNT/TACC3 protein interaction, primary screen, biochemical, AlphaScreen, single concentration; 390,000 tested, 0.66% active; Transforming acidic coiled-coil-containing protein 3 (Homo sapiens), Q9Y6A5; AlphaScreen His-ARNT PAS-B/GST-TACC3 binding, luminescence; TACC3 fragment carries E629A point mutation; inhibition, % at 9.99 µM; AID 623870, 2012;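 active = mean inhibition of replicates at least 50% and at least half of replicates each reaching 50%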
Efflux pump mplx = inhibitors of Candida efflux pumps in yeast, primary screen, S. cerevisiae, Nile Red, multiplex. inhibition, % at 10 µM. 330,000 tested, 0.44% active. AID 485275, 2010. S. cerevisiae Candida pump triplex;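 active = plate passing quality check with inhibition over a set limit, or well fluorescence over plate mean plus 4 SD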;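 note: Nile Red retained in pooled yeast measured as flow cytometry median fluorescence; higher means more Nile Red kept so more efflux inhibition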
Cmpd fluor yeast = counter-screen for efflux pump inhibitors: compound fluorescence; 1,700 tested, 4% active; shares compounds with Efflux pump mplx; fluorescence ratio to DMSO, % at 10 µM; S. cerevisiae AD/pABC3, flow cytometry; AID 588517;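 active = fluorescence ratio to DMSO above its plate's cutoff, the plate mean ratio plus 5 SD, cut at about 210% in these data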;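 note: unstained yeast with no Nile Red so the signal is compound autofluorescence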
Mdr1 pump inh = inhibitors of Candida albicans Mdr1 efflux, confirmation, flow cytometry, singleplex, Cherry Pick1 set. shares compounds with Efflux pump mplx. S. cerevisiae AD/CaMDR1, Nile Red efflux. inhibition, % at 10 µM. 1,700 tested, 1% active. AID 588518, 2011; in the data active = inhibition above about 26%;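 note: higher means more Nile Red retained so more efflux inhibition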
CaCdr2 efflux inh = inhibitors of Candida albicans Cdr2 efflux pump, confirmation, S. cerevisiae AD/CaCDR2, flow cytometry, cherry pick 1, singleplex | shares compounds with Efflux pump mplx | Nile Red retention | Nile Red retention ratio vs DMSO, % at 10 µM | 1,700 tested, 4% active | AID 588520, 2011; in the data active = Nile Red retention ratio vs DMSO above about 190%;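 note: higher ratio means more blocking of Cdr2 efflux of the dye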
Cdr1 pump inh = inhibitors of Candida albicans Cdr1 efflux pump, confirmation, S. cerevisiae AD/CaCDR1, flow cytometry, cherry pick 1, singleplex. shares compounds with Efflux pump mplx. Nile Red efflux. inhibition, % at 10 µM. 1,700 tested, 1% active. AID 588522, 2011;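 active = inhibition above the screen-wide mean plus twice its standard deviation, cut at about 32% in these data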
Numbers stand for hits. Compounds with a hit are over-represented: about 2.1% of the library has one in this group of screens.

How did N#Cc1cnc(NN)nc1 do in these assays?
Mot1-301 SUMO: inactive; UCH37 inh: inactive; RTF Ca sens inh: inactive; cardiac RTF act: inactive; ARNT TACC3 PPI: inactive; Efflux pump mplx: 0.9; Cmpd fluor yeast: inactive; Mdr1 pump inh: inactive; CaCdr2 efflux inh: inactive; Cdr1 pump inh: inactive

How did CO[C@H]1CN(C)C(=O)c2ccc(NC(C)=O)cc2OC[C@H](C)N(Cc2ccccn2)C[C@H]1C do in these assays?
ARNT TACC3 PPI: inactive

How did CCOc1ccc(NC(=O)CSc2nnc(-c3ccccn3)n2N)cc1 do in these assays?
Mot1-301 SUMO: inactive; UCH37 inh: inactive; RTF Ca sens inh: inactive; cardiac RTF act: inactive; ARNT TACC3 PPI: inactive; Efflux pump mplx: inactive

What do the screens show for `COc1ccc(OCc2cc(C(=O)N(C)C3CCOC3)no2)c(Cl)c1` (centres undefined)?
Mot1-301 SUMO: inactive; UCH37 inh: inactive; RTF Ca sens inh: inactive; cardiac RTF act: inactive; ARNT TACC3 PPI: inactive; Efflux pump mplx: inactive; Cmpd fluor yeast: inactive; Mdr1 pump inh: inactive; CaCdr2 efflux inh: inactive; Cdr1 pump inh: inactive

What do the screens show for `COc1cc(OC)cc(-c2sc3ccc(OC)cc3c2-c2ccc(OCCN3CCOCC3)cc2)c1`?
UCH37 inh: inactive; RTF Ca sens inh: inactive; cardiac RTF act: inactive; ARNT TACC3 PPI: inactive; Efflux pump mplx: 160; Cmpd fluor yeast: inactive; Mdr1 pump inh: 95; CaCdr2 efflux inh: inactive; Cdr1 pump inh: 128

How did Cc1ccc(CSc2nnc(CCNC(=O)OC(C)(C)C)o2)cc1 do in these assays?
Mot1-301 SUMO: inactive; UCH37 inh: inactive; RTF Ca sens inh: inactive; cardiac RTF act: inactive; ARNT TACC3 PPI: inactive; Efflux pump mplx: 0.8; Cmpd fluor yeast: inactive; Mdr1 pump inh: inactive; CaCdr2 efflux inh: inactive; Cdr1 pump inh: inactive

What do the screens show for `O=C(Cc1ccccc1)NN=Cc1ccc[nH]1`?
UCH37 inh: inactive

What do the screens show for `O=C(C1CCCCC1)N1CCCC(c2nc(-c3ccc(F)cc3)no2)C1` (centres undefined)?
Mot1-301 SUMO: inactive; UCH37 inh: inactive; RTF Ca sens inh: inactive; cardiac RTF act: inactive; ARNT TACC3 PPI: inactive; Efflux pump mplx: 8.2; Cmpd fluor yeast: inactive; Mdr1 pump inh: inactive; CaCdr2 efflux inh: inactive; Cdr1 pump inh: inactive

What do the screens show for `Nc1nonc1-n1nnc(C(=O)N/N=C/c2ccccc2Cl)c1COc1ccc(F)cc1`?
Mot1-301 SUMO: inactive; RTF Ca sens inh: inactive; cardiac RTF act: inactive; ARNT TACC3 PPI: inactive; Efflux pump mplx: inactive; Cmpd fluor yeast: inactive; Mdr1 pump inh: inactive; CaCdr2 efflux inh: inactive; Cdr1 pump inh: inactive

How did O=C(NCc1ccco1)/C(=C/C=C\c1ccccc1)NC(=O)c1ccc(Br)o1 do in these assays?
Mot1-301 SUMO: inactive; UCH37 inh: inactive; RTF Ca sens inh: inactive; cardiac RTF act: inactive; ARNT TACC3 PPI: inactive; Efflux pump mplx: 7.6; Cmpd fluor yeast: inactive; Mdr1 pump inh: inactive; CaCdr2 efflux inh: inactive; Cdr1 pump inh: inactive

What do the screens show for `COc1ccc(N(C(C)C(=O)NN=Cc2cc(Br)c(C)o2)S(C)(=O)=O)cc1` (centres undefined)?
UCH37 inh: inactive

How did CC(C)COC(=O)c1ccccc1N1C(=O)C2C3CCC(C3)C2C1=O (centres undefined) do in these assays?
Mot1-301 SUMO: inactive; UCH37 inh: inactive; RTF Ca sens inh: inactive; cardiac RTF act: inactive; ARNT TACC3 PPI: inactive; Efflux pump mplx: 12.6; Cmpd fluor yeast: inactive; Mdr1 pump inh: inactive; CaCdr2 efflux inh: inactive; Cdr1 pump inh: inactive

What do the screens show for `COc1ccc2nccc(/C=C/c3ccnc4ccc(OC)cc34)c2c1`?
Mot1-301 SUMO: inactive; UCH37 inh: inactive; Efflux pump mplx: 0.7; Cmpd fluor yeast: inactive; Mdr1 pump inh: inactive; CaCdr2 efflux inh: inactive; Cdr1 pump inh: inactive

How did CCCCSC1=N/C(=C/c2ccsc2)C(=O)N1c1ccccc1 do in these assays?
Mot1-301 SUMO: inactive; UCH37 inh: inactive; RTF Ca sens inh: inactive; cardiac RTF act: inactive; ARNT TACC3 PPI: inactive; Efflux pump mplx: 5.8; Cmpd fluor yeast: inactive; Mdr1 pump inh: inactive; CaCdr2 efflux inh: inactive; Cdr1 pump inh: inactive

What do the screens show for `O=C(O)COc1ccccc1C=NNC(=O)c1ccc2c(c1)OCCO2`?
UCH37 inh: inactive

How did COc1ccc(-c2cnc(SCC(=O)Nc3nc(C(C)(C)C)cs3)n2Cc2ccco2)cc1 do in these assays?
Mot1-301 SUMO: inactive; UCH37 inh: inactive; RTF Ca sens inh: inactive; cardiac RTF act: inactive; ARNT TACC3 PPI: inactive; Efflux pump mplx: 0.4; Cmpd fluor yeast: inactive; Mdr1 pump inh: inactive; CaCdr2 efflux inh: inactive; Cdr1 pump inh: inactive

Results for O=C(O)CC(C(=O)O)N1C(=O)/C(=C/c2ccc(-c3nc4ccccc4s3)o2)SC1=S (centres undefined) ?
Mot1-301 SUMO: inactive; UCH37 inh: inactive; RTF Ca sens inh: inactive; cardiac RTF act: inactive; ARNT TACC3 PPI: inactive; Efflux pump mplx: inactive; Cmpd fluor yeast: inactive; Mdr1 pump inh: inactive; CaCdr2 efflux inh: inactive; Cdr1 pump inh: inactive

How did Cc1[nH]c2ccccc2c1C=NNC(=O)c1cccc(F)c1 do in these assays?
UCH37 inh: inactive

Results for C=CCc1c(C)nc(C)nc1NN=Cc1ccccc1O ?
UCH37 inh: inactive

How did COc1ccc(C(=O)NN=C(C)CC(=O)Nc2ccc(Cl)cn2)cc1 do in these assays?
UCH37 inh: inactive

What do the screens show for `O=C(CNC(=O)C12CC3CC(CC(C3)C1)C2)NN=Cc1ccco1`?
UCH37 inh: inactive

How did C(=NNc1nc2ccccc2[nH]1)c1cccs1 do in these assays?
UCH37 inh: inactive

How did CC(C)(c1ccccc1)c1ccc(OCCCN2CCNCC2)cc1 do in these assays?
Mot1-301 SUMO: inactive; UCH37 inh: inactive; RTF Ca sens inh: inactive; cardiac RTF act: inactive; ARNT TACC3 PPI: inactive; Efflux pump mplx: inactive

What do the screens show for `CC(=NNS(=O)(=O)c1cccc([N+](=O)[O-])c1)c1cccnc1`?
UCH37 inh: inactive

Assay outcomes: PubChem BioAssay, several laboratories
